According to ChEMBL document CHEMBL1811868, “Structure-activity relationship of 2-hydroxy-2-aryl-2,3-dihydro-imidazo[1,2-a]pyrimidinium salts and 2N-substituted 4(5)-aryl-2-amino-1H-imidazoles as inhibitors of biofilm formation by Salmonella Typhimurium and Pseudomonas aeruginosa” (Bioorg Med Chem, 2011):
Calls of active or inactive are those of the source.

Columns and labels:
[1] = tested on: Salmonella typhimurium; assay: Antimicrobial activity against Salmonella Typhimurium ATCC 14028 assessed as inhibition of biofilm formation after 24 hrs by spectrophotometry; format: functional, organism-based, Salmonella enterica subsp. enterica serovar Typhimurium; settings: Salmonella enterica, ATCC 14028, 24 h
Outline: (§1)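 Static peg-lid biofilm prevention assay. Twofold serial dilutions in TSB diluted 1/20, 2–3 repeats per compound. Overnight S. Typhimurium ATCC14028 (LB-grown) or P. aeruginosa PA14 (TSB-grown) cultures were diluted 1:100, giving ~10^6 cells/well, then incubated 24 h at 25 °C without shaking. Pegs were PBS-washed, stained 30 min with 0.1% crystal violet, extracted with 30% acetic acid and read at OD570. IC50 was fitted from the concentration gradient.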

[2] = tested on: Pseudomonas aeruginosa; assay: Antimicrobial activity against Pseudomonas aeruginosa PA14 assessed as inhibition of biofilm formation after 24 hrs by spectrophotometry; format: functional, organism-based; settings: PA14, 24 h; outline: as §1
[3] = tested on: Pseudomonas aeruginosa; assay: Antimicrobial activity against Pseudomonas aeruginosa PA14 assessed as inhibition of planktonic cell growth at IC50 after 24 hrs by […]; format: functional, organism-based
Outline: (§2)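 Planktonic growth was followed by Bioscreen growth curves, not by crystal violet. Overnight cultures were diluted 1:200 in TSB 1/20 and received compound serially diluted in DMSO or EtOH, in triplicate, with solvent controls. Plates were shaken at 25 °C for at least 24 h, reading A600 every 15 min.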

[4] = tested on: Pseudomonas aeruginosa; assay: Antimicrobial activity against Pseudomonas aeruginosa PA14 assessed as inhibition of planktonic cell growth at 80 uM after 24 hrs by […]; format: functional, organism-based; outline: as §2
[5] = tested on: Salmonella typhimurium; assay: Antimicrobial activity against Salmonella Typhimurium ATCC 14028 assessed as inhibition of planktonic cell growth at IC50 after 24 hrs by […]; format: functional, organism-based; settings: Salmonella enterica subsp. enterica serovar Typhimurium; outline: as §2
[6] = tested on: Salmonella typhimurium; assay: Antimicrobial activity against Salmonella Typhimurium ATCC 14028 assessed as inhibition of planktonic cell growth at 40 uM after 24 hrs by […]; format: functional, organism-based; settings: Salmonella enterica subsp. enterica serovar Typhimurium; outline: as §2
[7] = tested on: Pseudomonas aeruginosa; assay: Antimicrobial activity against Pseudomonas aeruginosa PA14 assessed as inhibition of planktonic cell growth at 40 uM after 24 hrs by […]; format: functional, organism-based; outline: as §2

Structure (SMILES)	IC50 [1]	IC50 [2]	growth inhibition (GI) [3]	growth inhibition (GI) [4]	growth inhibition (GI) [5]	growth inhibition (GI) [6]	growth inhibition (GI) [7]
COc1ccc(-c2cnc(NC3CCCCC3)[nH]2)cc1	378 µM	54.8 µM	inactive	inactive	–	–	–
O[C@@]1(c2ccc(F)cc2)C[n+]2cccnc2N1Cc1ccc2c(c1)OCO2	17.2 µM	–	–	–	inactive	inactive	–
CC(C)CNc1ncc(-c2ccc([N+](=O)[O-])cc2)[nH]1	3.8 µM	22.9 µM	inactive	–	inactive	inactive	–
CCCCCN1c2nccc[n+]2C[C@@]1(O)c1ccc(Cl)cc1	32.6 µM	164 µM	Active	–	inactive	inactive	–
Clc1ccc(-c2cnc(NCc3ccccc3)[nH]2)cc1	30.7 µM	26.3 µM	inactive	–	inactive	inactive	inactive
CNc1ncc(-c2ccc(F)cc2)[nH]1	102 µM	25.2 µM	inactive	–	–	–	inactive
CCCCNc1ncc(-c2ccccc2)[nH]1	25.3 µM	31.8 µM	–	–	inactive	inactive	–
CC(C)CN1c2nccc[n+]2C[C@@]1(O)c1ccc(Br)cc1	5.2 µM	6.3 µM	inactive	–	inactive	Active	inactive
CC(C)CN1c2nccc[n+]2C[C@@]1(O)c1ccc(Cl)c(Cl)c1	8 µM	–	–	–	inactive	Active	–
CCCCCN1c2nccc[n+]2C[C@@]1(O)c1ccc(Br)cc1	1.7 µM	4.2 µM	inactive	–	inactive	inactive	inactive
O[C@@]1(c2ccc(I)cc2)C[n+]2cccnc2N1Cc1ccccc1	36.7 µM	–	–	–	inactive	inactive	–
O=[N+]([O-])c1ccc(-c2cnc(NC3CCCCC3)[nH]2)cc1	36.7 µM	25 µM	–	–	inactive	inactive	–
CC(C)CN1c2nccc[n+]2C[C@@]1(O)c1ccc(Cl)cc1	31.4 µM	83.4 µM	–	–	inactive	inactive	–
O=[N+]([O-])c1cccc(-c2cnc(NC3CCCCC3)[nH]2)c1	630 µM	4.4 µM	inactive	–	–	–	inactive
COc1cccc(CNc2ncc(-c3ccc([N+](=O)[O-])cc3)[nH]2)c1	19.1 µM	3.7 µM	inactive	–	inactive	inactive	inactive
Clc1ccc(-c2cnc(NC3CCCC3)[nH]2)cc1	4.4 µM	13.5 µM	inactive	–	inactive	inactive	inactive
CNc1ncc(-c2ccc([N+](=O)[O-])cc2)[nH]1	170 µM	56.1 µM	inactive	inactive	–	–	–
CCCCN1c2nccc[n+]2C[C@@]1(O)c1ccc(Cl)cc1	29.7 µM	24.9 µM	inactive	–	inactive	inactive	inactive
O[C@@]1(c2ccc(Cl)cc2)C[n+]2cccnc2N1C1CCCCCCC1	12.6 µM	22.7 µM	Active	–	Active	–	–
